Experimental data from article PMC7017397 (ACS Omega, 2020).

Tests used:
[1] = Spinal cord pharmacokinetics after a single 1 mg/kg dose; type: in vivo, C57BL/6J mice; details: spinal cord
Summary of the method: (§1)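 Anaesthetized (zolazepam/xylazine i.p.) male C57BL/6J mice, n = 4 per time point, were dosed 1 mg/kg by i.v., s.c., i.p. or gavage. At 2.5–90 min, after cardiac blood sampling, they were transcardially perfused with saline. Brain and spinal cord were homogenized in equal weight-volume water, spiked with internal standard, deproteinized 1:3 with cold acetonitrile and quantified by LC–MS/MS. Per-time-point means were fitted with a two-compartment model.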

[2] = Brain pharmacokinetics after a single 1 mg/kg dose; type: in vivo, C57BL/6J mice; details: for Cmax / MRT last / Tmax / k el: C57BL/6J, mouse, 1 mg/kg; for brain drug targeting efficiency: from zero-infinity predicted AUC values
Summary of the method: as §1

[3] = brain, i.p. 1 mg/kg single dose
[4] = brain, i.v. 1 mg/kg single dose
[5] = brain, p.o. 1 mg/kg single dose
[6] = brain, s.c. 1 mg/kg single dose

CL_F (apparent total body clearance of the drug) ([1]; i.v. 1 mg/kg single dose): 1.52 ng/(min ng/g)
K12 (distribution rate constant) ([1]; i.v. 1 mg/kg single dose): 7.94 h⁻¹
K21 (redistribution rate constant) ([1]; i.v. 1 mg/kg single dose): 18.30 h⁻¹
V1_F (apparent volume of central compartment) ([1]; i.v. 1 mg/kg single dose): 0.23 μg/(ng/g)
V2_F (apparent volume of peripheral compartment) ([1]; i.v. 1 mg/kg single dose): 0.10 μg/(ng/g)
Vss (apparent volume of distribution at a steady state) ([1]; i.v. 1 mg/kg single dose): 0.33 μg/(ng/g)
Alpha (hybrid first-order rate constant, distribution phase) ([1]; p.o. 1 mg/kg single dose): 1.69 h⁻¹
Beta (hybrid first-order rate constant, elimination phase) ([1]; p.o. 1 mg/kg single dose): 0.26 h⁻¹
CLD2_F (apparent total clearance of the drug after administration) ([1]; p.o. 1 mg/kg single dose): 2.71 ng/(min ng/g)
CL_F (apparent total body clearance of the drug) ([1]; p.o. 1 mg/kg single dose): 2.33 ng/(min ng/g)
K01 (absorption rate constant) ([1]; p.o. 1 mg/kg single dose): 11.20 h⁻¹
K12 (distribution rate constant) ([1]; p.o. 1 mg/kg single dose): 0.51 h⁻¹
K21 (redistribution rate constant) ([1]; p.o. 1 mg/kg single dose): 1.00 h⁻¹
V1_F (apparent volume of central compartment) ([1]; p.o. 1 mg/kg single dose): 0.32 μg/(ng/g)
V2_F (apparent volume of peripheral compartment) ([1]; p.o. 1 mg/kg single dose): 0.16 μg/(ng/g)
Alpha (hybrid first-order rate constant, distribution phase) ([1]; s.c. 1 mg/kg single dose): 2.66 h⁻¹
Beta (hybrid first-order rate constant, elimination phase) ([1]; s.c. 1 mg/kg single dose): 0.22 h⁻¹
CLD2_F (apparent total clearance of the drug after administration) ([1]; s.c. 1 mg/kg single dose): 1.36 ng/(min ng/g)
CL_F (apparent total body clearance of the drug) ([1]; s.c. 1 mg/kg single dose): 3.68 ng/(min ng/g)
K01 (absorption rate constant) ([1]; s.c. 1 mg/kg single dose): 2.70 h⁻¹
K12 (distribution rate constant) ([1]; s.c. 1 mg/kg single dose): 0.69 h⁻¹
K21 (redistribution rate constant) ([1]; s.c. 1 mg/kg single dose): 0.32 h⁻¹
V1_F (apparent volume of central compartment) ([1]; s.c. 1 mg/kg single dose): 0.12 μg/(ng/g)
V2_F (apparent volume of peripheral compartment) ([1]; s.c. 1 mg/kg single dose): 0.26 μg/(ng/g)
Cmax ([2]; brain, ip): 48.1 ng/g
MRT last ([2]; brain, ip): 40.8 min
Tmax ([2]; brain, ip): 10.4 min
k el ([2]; brain, ip): 0.0002 s⁻¹
Cmax ([2]; brain, iv): 74.1 ng/g
MRT last ([2]; brain, iv): 42 min
k el ([2]; brain, iv): 0.0001 s⁻¹
Cmax ([2]; brain, po): 77 ng/g
MRT last ([2]; brain, po): 40.8 min
Tmax ([2]; brain, po): 14.9 min
k el ([2]; brain, po): 0.000122 s⁻¹
Cmax ([2]; brain, sc): 120 ng/g
MRT last ([2]; brain, sc): 42 min
Tmax ([2]; brain, sc): 19.9 min
k el ([2]; brain, sc): 0.000189 s⁻¹
Alpha (hybrid first-order rate constant, distribution phase) [2, 3]: 9.22 h⁻¹
Beta (hybrid first-order rate constant, elimination phase) [2, 3]: 0.30 h⁻¹
CLD2_F (apparent total clearance of the drug after administration) [2, 3]: 25.61 ng/(min ng/g)
CL_F (apparent total body clearance of the drug) [2, 3]: 3.77 ng/(min ng/g)
K01 (absorption rate constant) [2, 3]: 9.06 h⁻¹
K12 (distribution rate constant) [2, 3]: 4.92 h⁻¹
K21 (redistribution rate constant) [2, 3]: 3.87 h⁻¹
V1_F (apparent volume of central compartment) [2, 3]: 0.31 μg/(ng/g)
V2_F (apparent volume of peripheral compartment) [2, 3]: 0.40 μg/(ng/g)
Alpha (hybrid first-order rate constant, distribution phase) [2, 4]: 35.52 h⁻¹
Beta (hybrid first-order rate constant, elimination phase) [2, 4]: 0.20 h⁻¹
CLD2_F (apparent total clearance of the drug after administration) [2, 4]: 107.59 ng/(min ng/g)
CL_F (apparent total body clearance of the drug) [2, 4]: 2.43 ng/(min ng/g)
K12 (distribution rate constant) [2, 4]: 15.95 h⁻¹
K21 (redistribution rate constant) [2, 4]: 19.41 h⁻¹
V1_F (apparent volume of central compartment) [2, 4]: 0.40 μg/(ng/g)
V2_F (apparent volume of peripheral compartment) [2, 4]: 0.33 μg/(ng/g)
Vss (apparent volume of distribution at a steady state) [2, 4]: 0.74 μg/(ng/g)
Alpha (hybrid first-order rate constant, distribution phase) [2, 5]: 1.68 h⁻¹
Beta (hybrid first-order rate constant, elimination phase) [2, 5]: 0.26 h⁻¹
CLD2_F (apparent total clearance of the drug after administration) [2, 5]: 2.68 ng/(min ng/g)
CL_F (apparent total body clearance of the drug) [2, 5]: 2.28 ng/(min ng/g)
K01 (absorption rate constant) [2, 5]: 11.20 h⁻¹
K12 (distribution rate constant) [2, 5]: 0.51 h⁻¹
K21 (redistribution rate constant) [2, 5]: 0.99 h⁻¹
V1_F (apparent volume of central compartment) [2, 5]: 0.31 μg/(ng/g)
V2_F (apparent volume of peripheral compartment) [2, 5]: 0.16 μg/(ng/g)
Alpha (hybrid first-order rate constant, distribution phase) [2, 6]: 3.48 h⁻¹
Beta (hybrid first-order rate constant, elimination phase) [2, 6]: 0.41 h⁻¹
CLD2_F (apparent total clearance of the drug after administration) [2, 6]: 2.91 ng/(min ng/g)
CL_F (apparent total body clearance of the drug) [2, 6]: 1.75 ng/(min ng/g)
K01 (absorption rate constant) [2, 6]: 5.81 h⁻¹
K12 (distribution rate constant) [2, 6]: 1.13 h⁻¹
K21 (redistribution rate constant) [2, 6]: 2.07 h⁻¹
V1_F (apparent volume of central compartment) [2, 6]: 0.15 μg/(ng/g)
V2_F (apparent volume of peripheral compartment) [2, 6]: 0.08 μg/(ng/g)
brain drug targeting efficiency ([2]; i.p. 1 mg/kg): 0.71
brain drug targeting efficiency ([2]; p.o. 1 mg/kg): 8.21
brain drug targeting efficiency ([2]; s.c. 1 mg/kg): 1.37
Compound: CC(=O)N[C@@H](Cc1ccccc1)C(=O)N[C@H]1CCCNC(=O)[C@H](CCCNC(=N)N)NC(=O)[C@H](Cc2c[nH]c3ccccc23)NC(=O)[C@@H](CC2CCCCC2)NC(=O)[C@@H]2CCCN2C1=O [PMX53, Ac-Phe-[Orn-Pro-dCha-Trp-Arg]]
